Hits are enriched below; roughly 1.9% of the tested compounds scored in any of these assays.
PG9 binder: binders of HIV-1 gp120 antibody PG9, primary screen, biochemical, TR-FRET. inhibition, % at 6.7 µM. TR-FRET gp120-PG9 antibody binding. 360,000 compounds, 0.43% hits. HIV-1 gp120 / PG9 antibody interaction. AID 624416, 2012; in the data active = inhibition above about 8.5%
Rce1 inh: yeast Rce1p protease inhibitors, primary screen, biochemical, fluorescence, cell-free homogeneous. CAAX prenyl protease 2 (Saccharomyces cerevisiae (strain ATCC 204508 / S288c)), Q03530. calls only. 290,000 compounds, 0.27% hits. yeast membranes, quenched prenylated peptide cleavage fluorescence;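 active = fall in fluorescence gain of 50% or more versus controls, with final raw signal at or below 3038400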
Yeast superoxide: reduction of superoxide in aged yeast, primary screen, HTS | superoxide response (% of plate mean), % at 10 µM | S. cerevisiae aged cells, superoxide DHE fluorescence; stronger effect = lower value | 330,000 compounds, 0.18% hits;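 active = superoxide response under a set limit, about three screen SD below normal, cut at about 65% in these data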;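 note: yeast aged for seven days with compound at 30 °C before DHE staining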
NR1D1 modulator: modulators of Rev-erb alpha DNA binding, primary screen, biochemical, FITC-DNA, fluorescence polarization, uHTS; 370,000 compounds, 0.79% hits; Rev-erbα–FITC-DNA binding, 90 min; activity, % at 10 µM; Nuclear receptor subfamily 1 group D member 1 (Homo sapiens), P20393;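 active = activity above about 14%, limit read from the data; passing the limit was not always enough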
Target sequence (P20393 whole entry, looked up): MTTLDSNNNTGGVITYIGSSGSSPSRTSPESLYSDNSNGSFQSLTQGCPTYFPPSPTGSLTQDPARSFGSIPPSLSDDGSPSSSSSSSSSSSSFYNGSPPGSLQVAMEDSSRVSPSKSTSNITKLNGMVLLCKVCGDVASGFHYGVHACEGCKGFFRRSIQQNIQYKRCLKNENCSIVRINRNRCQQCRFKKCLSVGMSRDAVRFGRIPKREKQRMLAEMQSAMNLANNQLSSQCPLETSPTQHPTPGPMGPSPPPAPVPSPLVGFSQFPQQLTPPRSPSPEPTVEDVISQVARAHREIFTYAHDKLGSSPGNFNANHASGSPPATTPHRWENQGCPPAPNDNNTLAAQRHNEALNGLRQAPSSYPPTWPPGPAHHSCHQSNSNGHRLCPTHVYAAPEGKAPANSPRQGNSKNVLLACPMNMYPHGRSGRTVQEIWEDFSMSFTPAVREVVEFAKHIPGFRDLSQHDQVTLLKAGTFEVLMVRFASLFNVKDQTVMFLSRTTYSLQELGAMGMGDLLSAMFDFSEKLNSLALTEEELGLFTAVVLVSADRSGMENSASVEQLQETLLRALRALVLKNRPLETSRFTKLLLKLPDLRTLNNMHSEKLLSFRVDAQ
UCH37 inh: inhibitors of human UCH37 deubiquitinase, primary screen, biochemical, Ub-AMC cleavage, fluorescence; Ubiquitin carboxyl-terminal hydrolase isozyme L5 (Homo sapiens), Q9Y5K5; purified proteasome/UCH37; inhibition, % (concentration not given with the values); 330,000 compounds, 0.33% hits; AID 588478, 2011;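 active = mean inhibition over replicate wells above about 20%, limit read from the data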
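Material: human UCH37 enzyme supplied as purified proteasome complex / Amount: 0.15 nM proteasome as dispensed / Buffer or medium: pH 7.4 Tris-HCl (50 mM) with ovalbumin, ATP-MgCl2, DTT / Times: preincubation 30 min, reaction 25 min, room temperature / Technique: AMC fluorescence from Ub-AMC cleavage, excitation 355 nm, emission 460 nm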
beta cell repl: inducers of MIN6 beta-cell proliferation, primary screen, ATP luminescence, uHTS. MIN6 cells proliferation, ATPlite luminescence, 48 h; cells starved in 0.2% serum; 100% = growth in 10% serum. AID 2380, 2010. proliferation, % at 10 µM. 330,000 compounds, 0.29% hits;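 active = compounds whose signal lies at least 3.5 SD above the mean of all wells on their plate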
NR1D1 mod conf: modulators of Rev-erb alpha DNA binding, confirmation, biochemical, FITC-DNA, fluorescence polarization, single point. shares compounds with NR1D1 modulator. 90 min. activation, % at 25 µM. 3,000 compounds, 61% hits;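 active = activation at or above a set limit, or at least 3 SD above the negative control mean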
RORg counter: modulation of RORgamma DNA binding, dose response, counter-screen for Rev-erb alpha modulator project, biochemical, fluorescence polarization, FITC-DNA. shares compounds with NR1D1 modulator. purified RORgamma protein-FITC-DNA binding. IC50, µM. 910 compounds, 8% hits. AID 1259320, 2017;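 active = Compounds whose fitted half-maximal concentration for disrupting protein-DNA binding is below 10 micromolar; the record names Rev-erb in its text, so the target is in doubt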
Hits are given with their value; i = inactive; nt = no result given; + = active, no number.

SMILES	PG9 binder	Rce1 inh	Yeast superoxide	NR1D1 modulator	UCH37 inh	beta cell repl	NR1D1 mod conf	others
CC(C)c1cc(C(=O)NN=Cc2c[nH]c3ccccc23)n[nH]1	nt	nt	nt	nt	i	nt	nt
CCn1ncc(C=NNC(=O)c2cc(Cl)ccc2OC)c1C	nt	nt	nt	nt	i	nt	nt
CC(Oc1ccccc1)C(=O)Nc1c2c(nn1-c1ccccc1)CS(=O)(=O)C2 (stereo not given)	i	i	i	i	i	i	nt
O=C(Cn1cnc([N+](=O)[O-])n1)NN=Cc1ccc(O)cc1O	nt	nt	nt	nt	i	nt	nt
COC(=O)c1c(NC(=O)c2ccc(N(C)S(=O)(=O)c3ccc(C)cc3)cc2)sc2c1CCCC2	i	i	i	34.0	i	i	i
COc1cccc(C=NNc2ccc(Cl)nn2)c1OC	nt	nt	nt	nt	i	nt	nt
COc1cc(C=NN=C(N)c2nonc2N)cc(Br)c1OCc1ccccc1C	nt	nt	nt	nt	i	nt	nt
COc1cc(C(=O)O)ccc1O	i	i	i	i	i	i	nt
COc1ccc(OC)c(NC(=O)c2cc3oc4ccccc4c3cc2O)c1	i	+	i	41	nt	i	i
CCCCNc1nc2c(-c3ccccc3)nnn2c2ccccc12	i	i	i	50	i	i	22
COc1ccc(-c2ccc(-c3noc(-c4ccccc4C)n3)c(OC)n2)cc1	i	i	i	40.0	i	i	i
COc1cccc(C=NNc2ncc(C)c(=O)[nH]2)c1OC	nt	nt	nt	nt	i	nt	nt
C=CCn1c(=NC(=O)c2ccco2)sc2cc(C(=O)OC)ccc21	i	i	i	28	i	i	35	RORg counter=i
C=CCOc1ccccc1C=Nn1nnnc1N	nt	nt	nt	nt	i	nt	nt
NC(=S)NN=Cc1ccc(-c2ccc(SC(F)F)cc2)o1	nt	nt	nt	nt	i	nt	nt
CCC(Sc1nc2ccccc2[nH]1)C(=O)Nc1cc(C)on1 (stereo not given)	i	i	i	i	i	i	nt
Cc1nn(-c2ccccc2)c(C)c1C=NNC(=O)c1ccc(F)cc1	nt	nt	nt	nt	i	nt	nt
CC1=C(C(=O)OC2CCCCCCC2)C(c2cc3c(cc2Br)OCO3)CC(=O)N1 (stereo not given)	i	i	i	22.8	i	i	29.6
O=C1COc2ccc(C(=O)COC(=O)c3c(F)cccc3Cl)cc2N1	i	nt	i	16.0	i	i	i
CCCN1C(=O)c2cccc3c(N4CCCCC4)ccc(c23)C1=O	i	i	i	96.0	i	nt	96.8	RORg counter=i
CC1=C(C(=O)OC2CCCCC2)C(c2ccccc2Br)NC(=O)N1 (stereo not given)	i	i	i	15.1	i	i	i
COc1cc(/C=C2/C(=N)N3C=CSC3=NC2=O)ccc1OCCCOc1ccccc1C	i	i	i	i	i	i	nt
CC(=O)Nc1cc(C(=O)OCC(=O)c2ccc(Cl)cc2Cl)ccc1C	i	i	i	i	i	i	nt
C[C@H]1CN(S(=O)C(C)(C)C)[C@@H](CCO)/C1=C\c1ccccc1 (stereo not given in full)	i	nt	nt	15	nt	nt	i
COc1ccc(-c2cc(=Nc3nc(-c4ccccc4)c(C)s3)c3ccccc3o2)cc1O	nt	nt	nt	nt	i	nt	nt
SMILES	PG9 binder	Rce1 inh	Yeast superoxide	NR1D1 modulator	UCH37 inh	beta cell repl	NR1D1 mod conf	others
COc1cc(C(=O)Nc2nc3ccc(S(C)(=O)=O)cc3s2)cc(OC)c1C	i	i	i	21.0	i	i	i
Cc1ccc(N2CCN(C(=O)c3ccccc3)CC2)c(C)c1	i	i	i	i	i	i	nt
CCOCCCNc1nc2c(C)cccn2c(=O)c1/C=C1\SC(=S)N(C(C)CC)C1=O (stereo not given)	i	i	i	23	i	i	i
COCCNC(=S)NN=Cc1ccccc1C(=O)O	nt	nt	nt	nt	i	nt	nt
O=C(/C=C\Nc1ccc(Cl)cn1)c1ccc(Br)cc1	i	nt	i	67	i	i	i
COc1cc(OC)cc(C(=O)Nc2nc3ccc(S(C)(=O)=O)cc3s2)c1	i	i	i	33.1	i	i	21.3
O=C(COc1ccc(Br)cc1)NN=C1SCC(=O)N1Cc1ccccc1	nt	nt	nt	nt	i	nt	nt
CCCCNc1ccc2c3c(cccc13)C(=O)N(CCCC)C2=O	i	i	nt	108.4	i	nt	127.8	RORg counter=i
CN(C)c1ccc(/C=C2/C=C(c3ccc4c(c3)CCCC4)OC2=O)cc1	i	i	i	24.6	i	i	i
CN(C)c1ccc(C(C(=O)NCC2CCCO2)N(C(=O)c2snc(C(N)=O)c2N)c2ccccc2)cc1 (stereo not given)	i	i	i	38.5	nt	i	i
Cc1cc(C)n(-c2cc(N3CCOCC3)nc(-c3ccccc3)n2)n1	i	i	i	18.3	i	i	24.4
CCCCNC(=O)c1cc2nc3c(c(C(F)(F)F)n2n1)CCc1ccccc1-3	i	i	i	30	i	i	i
CCc1ccc(OCC(=O)NN=Cc2cc([N+](=O)[O-])ccc2N2CCCCCC2)cc1	nt	nt	nt	nt	i	nt	nt
COc1ccc(-c2ccc(-c3noc(C)n3)c(OC)n2)cc1	i	i	i	26.5	i	i	i
C=CCNC(=O)c1ccc(-c2nc(-c3ccc(Cl)cc3Cl)cs2)cc1	i	i	i	31.4	i	i	44.3	RORg counter=i
COc1ccc(OC)c(C=Nn2c(C)nc3ccccc3c2=O)c1	nt	nt	nt	nt	i	nt	nt
CC(=NNC(=O)c1cc(-c2cccs2)nc2ccccc12)c1ccccn1	nt	nt	nt	nt	i	nt	nt
COC(=O)c1cc(-c2cccc([N+](=O)[O-])c2)c2c(=O)[nH]c(=O)n(C)c2n1	i	i	i	i	i	i	nt
Cc1nn(Cc2ccc(Cl)cc2)c(C)c1NC(=O)CSc1nc2c(c(C(F)(F)F)n1)CCc1ccccc1-2	i	i	i	32.4	i	i	25.1
COc1ccccc1C(=O)NNC(=O)c1cccc(Cl)c1	i	i	i	29	i	i	i
Cc1c(N=C2N=C(NC(=O)c3cccs3)c3ccccc32)c(=O)n(-c2ccccc2)n1C	i	nt	i	18	i	i	i
N#Cc1nnn2c1nc(N)c1c(Cl)cccc12	i	nt	nt	36.8	nt	nt	15.3
O=C(NN=C/C=C/c1ccc([N+](=O)[O-])cc1)c1cccs1	nt	nt	nt	nt	i	nt	nt
CC(=O)c1cc2c(cc1N/C(=N/S(=O)(=O)c1ccc(C)cc1)c1ccc(Cl)cc1)OCO2	i	i	i	92	i	i	57	RORg counter=i
